# Key:
# [1] = target: 5-hydroxytryptamine receptor 4 (Rattus norvegicus, UniProt Q62758); experiment: Displacement of [3H]GR113808 from 5HT4 receptor in Sprague-Dawley albinus rat striatal membranes after 30 mins by scintillation counting; format: cell membranes, Membrane
# [2] = target: 5-hydroxytryptamine receptor 2A (Rattus norvegicus, UniProt P14842); experiment: Displacement of [3H]ketanserin from 5HT2A receptor in Sprague-Dawley albinus rat frontal cortex membranes after 15 mins; format: cell membranes, Membrane
# Summary of the method: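 Rat frontal cortex membranes (male Sprague–Dawley, 180–200 g). Nonspecific binding was set with 1 μM cinanserin.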
# [3] = Neuroprotective activity in Wistar rat hippocampi primary neuronal cells assessed as protection against serum-deprivation induced cell death at 10 uM after 24 hrs by MTT assay; format: functional, Hippocampus, Primary neuron
# Summary of the method: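 Mixed neuron-glia cultures from E18 Wistar rat hippocampi (Neurobasal plus 10% FCS), used at 11 days in vitro. Medium replaced by saline to withdraw serum; cells held 24 h with compound. Cell survival measured by MTT reduction, expressed as % protection.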
# [4] = target: T1, 5-hydroxytryptamine receptor 1A (Homo sapiens, UniProt P08908); experiment: Agonist activity at human 5HT1A receptor expressed in human HeLa cells assessed as inhibition of forskolin-stimulated cAMP production […] measured after 2 hrs by RIA; format: functional, cell-based
# T1 sequence (P08908 whole entry): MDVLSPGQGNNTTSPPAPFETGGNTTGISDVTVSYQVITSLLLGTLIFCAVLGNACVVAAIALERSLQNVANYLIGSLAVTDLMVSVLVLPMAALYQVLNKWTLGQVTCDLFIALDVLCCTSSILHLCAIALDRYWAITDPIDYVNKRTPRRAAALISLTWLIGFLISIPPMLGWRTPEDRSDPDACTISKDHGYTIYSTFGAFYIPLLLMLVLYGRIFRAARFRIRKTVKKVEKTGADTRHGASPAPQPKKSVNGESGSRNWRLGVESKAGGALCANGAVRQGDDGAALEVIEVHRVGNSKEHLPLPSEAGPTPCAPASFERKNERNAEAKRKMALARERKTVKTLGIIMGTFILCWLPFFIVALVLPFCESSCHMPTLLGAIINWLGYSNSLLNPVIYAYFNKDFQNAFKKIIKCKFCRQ
# Summary of the method: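 HeLa cells stably expressing the h5-HT1AR, grown in DMEM with 2 mM glutamine, 1 mM pyruvate and 10% heat-inactivated FCS, and used after 2–3 days at about 7.5 × 10^4 cells/well. After a PBS wash, cells were incubated 10 min in PBS with 0.5 mM isobutylmethylxanthine and 10 μM forskolin, with or without compound. The reaction was stopped with ice-cold ethanol, extracted 2 h and lyophilized; cAMP was measured by RIA.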
# [5] = target: 5-hydroxytryptamine receptor 7 (Rattus norvegicus, UniProt P32305); experiment: Displacement of [3H]-5-CT from 5HT7 receptor in Sprague-Dawley albinus rat hyphalamic membranes after 120 mins; format: cell membranes, Membrane
# [6] = target: D(2) dopamine receptor (Rattus norvegicus, UniProt P61169); experiment: Displacement of [3H]spiperone from dopamine D2 receptor in Sprague-Dawley albinus rat striatal membranes after 15 mins; format: cell membranes, Membrane
# [7] = target: T2, Adrenergic receptor alpha-1 (Rattus norvegicus, UniProt P15823+P23944+P43140); experiment: Displacement of [3H]prazosin from alpha1 adrenoceptor in Sprague-Dawley albinus rat cerebral cortex membranes after 30 mins; format: cell membranes, Membrane
# T2 sequence (P15823 whole entry): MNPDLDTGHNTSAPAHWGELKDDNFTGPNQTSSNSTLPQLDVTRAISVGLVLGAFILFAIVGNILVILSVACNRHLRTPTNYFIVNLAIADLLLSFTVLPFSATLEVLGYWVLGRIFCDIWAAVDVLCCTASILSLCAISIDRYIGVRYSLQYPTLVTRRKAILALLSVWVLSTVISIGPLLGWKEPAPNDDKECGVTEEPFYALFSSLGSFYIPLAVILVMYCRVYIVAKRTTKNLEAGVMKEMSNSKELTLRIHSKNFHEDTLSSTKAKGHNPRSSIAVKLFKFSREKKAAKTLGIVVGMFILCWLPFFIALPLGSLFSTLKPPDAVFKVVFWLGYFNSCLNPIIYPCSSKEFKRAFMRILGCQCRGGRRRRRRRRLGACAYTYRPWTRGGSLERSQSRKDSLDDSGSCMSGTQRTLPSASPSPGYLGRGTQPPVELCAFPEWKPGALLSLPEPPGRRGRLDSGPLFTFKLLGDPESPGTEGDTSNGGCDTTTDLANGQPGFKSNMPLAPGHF
# T2 sequence (P23944 whole entry): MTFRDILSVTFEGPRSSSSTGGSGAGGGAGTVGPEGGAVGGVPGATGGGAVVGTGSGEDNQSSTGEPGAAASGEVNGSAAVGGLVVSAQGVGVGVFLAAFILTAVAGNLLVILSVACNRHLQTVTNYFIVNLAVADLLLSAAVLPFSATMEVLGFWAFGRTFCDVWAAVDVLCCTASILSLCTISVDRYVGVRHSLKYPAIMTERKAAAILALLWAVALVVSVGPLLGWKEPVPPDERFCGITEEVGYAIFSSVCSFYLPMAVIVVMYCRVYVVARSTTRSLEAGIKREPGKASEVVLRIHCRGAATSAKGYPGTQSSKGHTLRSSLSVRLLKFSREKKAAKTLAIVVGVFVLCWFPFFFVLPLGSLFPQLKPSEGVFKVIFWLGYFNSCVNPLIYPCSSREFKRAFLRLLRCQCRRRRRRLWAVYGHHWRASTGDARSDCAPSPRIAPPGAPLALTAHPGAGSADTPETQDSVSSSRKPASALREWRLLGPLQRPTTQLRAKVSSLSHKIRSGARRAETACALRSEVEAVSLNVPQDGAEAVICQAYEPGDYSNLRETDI
# T2 sequence (P43140 whole entry): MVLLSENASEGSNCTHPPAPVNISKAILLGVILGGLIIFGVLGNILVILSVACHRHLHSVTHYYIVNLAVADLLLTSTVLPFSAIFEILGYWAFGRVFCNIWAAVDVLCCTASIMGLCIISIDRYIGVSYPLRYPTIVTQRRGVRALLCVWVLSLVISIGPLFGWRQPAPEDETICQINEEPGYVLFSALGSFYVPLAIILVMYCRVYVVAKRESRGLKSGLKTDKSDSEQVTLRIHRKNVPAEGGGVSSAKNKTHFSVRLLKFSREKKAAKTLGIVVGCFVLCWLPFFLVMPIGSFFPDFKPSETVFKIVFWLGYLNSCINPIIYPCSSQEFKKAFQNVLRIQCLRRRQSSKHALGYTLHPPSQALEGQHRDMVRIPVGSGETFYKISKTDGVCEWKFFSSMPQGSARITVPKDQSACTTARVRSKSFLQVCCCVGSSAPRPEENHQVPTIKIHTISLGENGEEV
# Summary of the method: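 Rat cerebral cortex membranes (about 250 μg protein; male Sprague–Dawley, 180–200 g) in 50 mM Tris-HCl with 10 mM MgCl2, pH 7.4. Incubation was 30 min at 25 °C with 0.2 nM [3H]prazosin and six competitor concentrations. Nonspecific binding was set with 10 μM phentolamine.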
# Sequence of 5-hydroxytryptamine receptor 4 (Q62758 whole entry): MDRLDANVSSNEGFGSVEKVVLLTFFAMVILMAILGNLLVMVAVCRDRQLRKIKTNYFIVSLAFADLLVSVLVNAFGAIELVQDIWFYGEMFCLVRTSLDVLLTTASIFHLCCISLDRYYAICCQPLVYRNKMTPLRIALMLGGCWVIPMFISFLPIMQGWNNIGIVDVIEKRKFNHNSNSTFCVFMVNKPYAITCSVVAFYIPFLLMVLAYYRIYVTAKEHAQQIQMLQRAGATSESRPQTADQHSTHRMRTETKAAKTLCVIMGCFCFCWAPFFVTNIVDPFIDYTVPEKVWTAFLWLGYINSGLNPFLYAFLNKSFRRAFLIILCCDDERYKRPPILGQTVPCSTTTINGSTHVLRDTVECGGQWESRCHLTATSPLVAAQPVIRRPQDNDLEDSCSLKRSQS
# Sequence of D(2) dopamine receptor (P61169 whole entry): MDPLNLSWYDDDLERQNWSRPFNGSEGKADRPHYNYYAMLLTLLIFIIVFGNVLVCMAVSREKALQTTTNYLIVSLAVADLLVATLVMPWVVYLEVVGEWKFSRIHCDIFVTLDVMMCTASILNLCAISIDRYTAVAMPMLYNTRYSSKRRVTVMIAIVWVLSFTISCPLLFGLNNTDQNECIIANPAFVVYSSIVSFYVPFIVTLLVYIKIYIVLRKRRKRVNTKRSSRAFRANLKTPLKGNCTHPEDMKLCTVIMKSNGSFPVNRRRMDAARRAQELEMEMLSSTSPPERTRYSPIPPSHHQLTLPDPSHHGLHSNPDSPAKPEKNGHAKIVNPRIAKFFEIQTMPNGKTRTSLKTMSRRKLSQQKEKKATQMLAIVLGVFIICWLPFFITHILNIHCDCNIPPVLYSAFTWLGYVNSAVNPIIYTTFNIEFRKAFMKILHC
# Sequence of 5-hydroxytryptamine receptor 7 (P32305 whole entry): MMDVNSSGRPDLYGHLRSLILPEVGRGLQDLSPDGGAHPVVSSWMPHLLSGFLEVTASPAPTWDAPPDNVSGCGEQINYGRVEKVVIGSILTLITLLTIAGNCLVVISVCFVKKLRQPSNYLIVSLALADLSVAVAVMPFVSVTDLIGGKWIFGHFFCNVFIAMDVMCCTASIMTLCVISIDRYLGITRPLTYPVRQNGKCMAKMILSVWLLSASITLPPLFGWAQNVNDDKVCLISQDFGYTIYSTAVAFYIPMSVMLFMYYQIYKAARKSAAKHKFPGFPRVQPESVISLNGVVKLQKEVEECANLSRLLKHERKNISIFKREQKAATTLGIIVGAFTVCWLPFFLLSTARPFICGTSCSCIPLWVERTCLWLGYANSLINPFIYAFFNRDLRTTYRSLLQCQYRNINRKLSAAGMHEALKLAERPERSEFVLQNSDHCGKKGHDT
# Sequence of 5-hydroxytryptamine receptor 2A (P14842 whole entry): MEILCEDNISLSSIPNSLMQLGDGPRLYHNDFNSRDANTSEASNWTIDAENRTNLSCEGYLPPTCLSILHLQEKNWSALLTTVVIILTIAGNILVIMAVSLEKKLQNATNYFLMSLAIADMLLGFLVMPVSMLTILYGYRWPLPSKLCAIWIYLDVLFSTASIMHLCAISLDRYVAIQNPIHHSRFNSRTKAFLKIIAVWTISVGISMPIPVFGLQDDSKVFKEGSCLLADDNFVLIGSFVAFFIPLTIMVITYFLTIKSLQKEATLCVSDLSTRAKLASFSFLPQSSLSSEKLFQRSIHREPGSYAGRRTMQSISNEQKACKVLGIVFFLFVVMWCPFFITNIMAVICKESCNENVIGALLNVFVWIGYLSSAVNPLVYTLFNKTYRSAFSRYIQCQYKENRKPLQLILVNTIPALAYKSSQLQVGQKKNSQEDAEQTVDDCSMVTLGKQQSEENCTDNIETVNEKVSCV
structure (smiles),measurement,setting,value
Cl.O=C1C2CCCN2C(=O)CN1CCCCNCC1CCc2ccccc2O1 (configuration not stated),Ki,[1],> 1000 nM
same,Ki,[2],> 1000 nM
same,Activity,[3],13%
same,EC50,[4],123 nM
same,Ki,[5],418 nM
same,Ki,[6],> 1000 nM
same,Ki,[7],107 nM
